# System: HEK-293T
# Assay: Multiplex assay against HEK293T;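 for Population Tubulin-Different-Phenotype (%): share of the cells with healthy nuclei that show this phenotype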
# Assay type: toxicity, cell-based
# Conditions: human
# How it was run: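 Hoechst33342, BioTracker Green Microtubule Cytoskeleton Dye, MitoTracker Red and Annexin V Alexa Fluor 680 were added to live cells at seeding, and imaging on a CQ1 microscope at 37°C and 5% CO2 followed compound addition. Gating by CellPathfinder machine learning separated cells into Hoechst high-intensity objects or normal cells, then normal cells into healthy, pyknosed or fragmented nuclei, then pyknosed cells into mitotic or apoptotic. Per cents of healthy-nucleus cells are reported for the tubulin, mitochondrial-mass and membrane-permeability phenotypes.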
# [1] = 12 h, 1 µM, compound concentration 1 uM, replicate 1
# [2] = 12 h, 1 µM, compound concentration 1 uM, replicate 2
# [3] = 12 h, 10 µM, compound concentration 10 uM, replicate 1
# [4] = 12 h, 10 µM, compound concentration 10 uM, replicate 2
# [5] = 24 h, 1 µM, compound concentration 1 uM, replicate 1
# [6] = 24 h, 1 µM, compound concentration 1 uM, replicate 2
# [7] = 24 h, 10 µM, compound concentration 10 uM, replicate 1
# [8] = 24 h, 10 µM, compound concentration 10 uM, replicate 2
# [9] = 48 h, 1 µM, compound concentration 1 uM, replicate 1
# [10] = 48 h, 1 µM, compound concentration 1 uM, replicate 2
# [11] = 48 h, 10 µM, compound concentration 10 uM, replicate 1
# [12] = 48 h, 10 µM, compound concentration 10 uM, replicate 2
structure (smiles),measurement,setting,value
COc1cc(-n2cnc3cc(-c4ccc(Cl)cc4)sc3c2=O)ccc1OCCN1CCCC1,Population Apoptotic (%),[1],59%
same,Population Fragmented Nuclei (%),[1],8%
same,Population Healthy Nuclei (%),[1],32%
same,Population Hoechst High Intensity Objects (%),[1],15%
same,Population Membrane Permeable-Phenotype (%),[1],1%
same,Population Mitochondria Different-Phenotype (%),[1],96%
same,Population Mitotic Cells (%),[1],40%
same,Population Normal (%),[1],84%
same,Population Pyknosed Nuclei (%),[1],58%
same,Population Tubulin-Different-Phenotype (%),[1],93%
same,Total Cell Count,[1],212
same,Population Apoptotic (%),[2],20%
same,Population Fragmented Nuclei (%),[2],5%
same,Population Healthy Nuclei (%),[2],40%
same,Population Hoechst High Intensity Objects (%),[2],4%
same,Population Membrane Permeable-Phenotype (%),[2],7%
same,Population Mitochondria Different-Phenotype (%),[2],42%
same,Population Mitotic Cells (%),[2],80%
same,Population Normal (%),[2],95%
same,Population Pyknosed Nuclei (%),[2],53%
same,Population Tubulin-Different-Phenotype (%),[2],60%
same,Total Cell Count,[2],265
same,Population Apoptotic (%),[3],57%
same,Population Fragmented Nuclei (%),[3],23%
same,Population Healthy Nuclei (%),[3],1%
same,Population Hoechst High Intensity Objects (%),[3],23%
same,Population Membrane Permeable-Phenotype (%),[3],0%
same,Population Mitochondria Different-Phenotype (%),[3],75%
same,Population Mitotic Cells (%),[3],42%
same,Population Normal (%),[3],76%
same,Population Pyknosed Nuclei (%),[3],74%
same,Population Tubulin-Different-Phenotype (%),[3],75%
same,Total Cell Count,[3],285
same,Population Apoptotic (%),[4],79%
same,Population Fragmented Nuclei (%),[4],16%
same,Population Healthy Nuclei (%),[4],15%
same,Population Hoechst High Intensity Objects (%),[4],4%
same,Population Membrane Permeable-Phenotype (%),[4],33%
same,Population Mitochondria Different-Phenotype (%),[4],58%
same,Population Mitotic Cells (%),[4],20%
same,Population Normal (%),[4],95%
same,Population Pyknosed Nuclei (%),[4],67%
same,Population Tubulin-Different-Phenotype (%),[4],66%
same,Total Cell Count,[4],242
same,Population Apoptotic (%),[5],72%
same,Population Fragmented Nuclei (%),[5],11%
same,Population Healthy Nuclei (%),[5],37%
same,Population Hoechst High Intensity Objects (%),[5],14%
same,Population Membrane Permeable-Phenotype (%),[5],1%
same,Population Mitochondria Different-Phenotype (%),[5],100%
same,Population Mitotic Cells (%),[5],27%
same,Population Normal (%),[5],85%
same,Population Pyknosed Nuclei (%),[5],50%
same,Population Tubulin-Different-Phenotype (%),[5],86%
same,Total Cell Count,[5],207
same,Population Apoptotic (%),[6],27%
same,Population Fragmented Nuclei (%),[6],4%
same,Population Healthy Nuclei (%),[6],61%
same,Population Hoechst High Intensity Objects (%),[6],2%
same,Population Membrane Permeable-Phenotype (%),[6],7%
same,Population Mitochondria Different-Phenotype (%),[6],52%
same,Population Mitotic Cells (%),[6],72%
same,Population Normal (%),[6],97%
same,Population Pyknosed Nuclei (%),[6],33%
same,Population Tubulin-Different-Phenotype (%),[6],66%
same,Total Cell Count,[6],325
same,Population Apoptotic (%),[7],73%
same,Population Fragmented Nuclei (%),[7],31%
same,Population Healthy Nuclei (%),[7],0%
same,Population Hoechst High Intensity Objects (%),[7],30%
same,Population Membrane Permeable-Phenotype (%),[7],0%
same,Population Mitochondria Different-Phenotype (%),[7],0%
same,Population Mitotic Cells (%),[7],26%
same,Population Normal (%),[7],69%
same,Population Pyknosed Nuclei (%),[7],68%
same,Population Tubulin-Different-Phenotype (%),[7],0%
same,Total Cell Count,[7],277
same,Population Apoptotic (%),[8],90%
same,Population Fragmented Nuclei (%),[8],20%
same,Population Healthy Nuclei (%),[8],22%
same,Population Hoechst High Intensity Objects (%),[8],7%
same,Population Membrane Permeable-Phenotype (%),[8],21%
same,Population Mitochondria Different-Phenotype (%),[8],68%
same,Population Mitotic Cells (%),[8],9%
same,Population Normal (%),[8],92%
same,Population Pyknosed Nuclei (%),[8],57%
same,Population Tubulin-Different-Phenotype (%),[8],48%
same,Total Cell Count,[8],228
same,Population Apoptotic (%),[9],53%
same,Population Fragmented Nuclei (%),[9],13%
same,Population Healthy Nuclei (%),[9],62%
same,Population Hoechst High Intensity Objects (%),[9],9%
same,Population Membrane Permeable-Phenotype (%),[9],5%
same,Population Mitochondria Different-Phenotype (%),[9],73%
same,Population Mitotic Cells (%),[9],46%
same,Population Normal (%),[9],90%
same,Population Pyknosed Nuclei (%),[9],23%
same,Population Tubulin-Different-Phenotype (%),[9],67%
same,Total Cell Count,[9],312
same,Population Apoptotic (%),[10],20%
same,Population Fragmented Nuclei (%),[10],4%
same,Population Healthy Nuclei (%),[10],79%
same,Population Hoechst High Intensity Objects (%),[10],3%
same,Population Membrane Permeable-Phenotype (%),[10],6%
same,Population Mitochondria Different-Phenotype (%),[10],21%
same,Population Mitotic Cells (%),[10],79%
same,Population Normal (%),[10],96%
same,Population Pyknosed Nuclei (%),[10],16%
same,Population Tubulin-Different-Phenotype (%),[10],57%
same,Total Cell Count,[10],539
same,Population Apoptotic (%),[11],76%
same,Population Fragmented Nuclei (%),[11],45%
same,Population Healthy Nuclei (%),[11],0%
same,Population Hoechst High Intensity Objects (%),[11],29%
same,Population Membrane Permeable-Phenotype (%),[11],0%
same,Population Mitochondria Different-Phenotype (%),[11],100%
same,Population Mitotic Cells (%),[11],23%
same,Population Normal (%),[11],70%
same,Population Pyknosed Nuclei (%),[11],54%
same,Population Tubulin-Different-Phenotype (%),[11],100%
same,Total Cell Count,[11],270
same,Population Apoptotic (%),[12],89%
same,Population Fragmented Nuclei (%),[12],21%
same,Population Healthy Nuclei (%),[12],28%
same,Population Hoechst High Intensity Objects (%),[12],10%
same,Population Membrane Permeable-Phenotype (%),[12],12%
same,Population Mitochondria Different-Phenotype (%),[12],73%
same,Population Mitotic Cells (%),[12],10%
same,Population Normal (%),[12],89%
same,Population Pyknosed Nuclei (%),[12],50%
same,Population Tubulin-Different-Phenotype (%),[12],38%
same,Total Cell Count,[12],256
OC1(c2ccc(Cl)cc2)CCN(Cc2c[nH]c3ccccc23)CC1,Population Apoptotic (%),[1],51%
same,Population Fragmented Nuclei (%),[1],20%
same,Population Healthy Nuclei (%),[1],14%
same,Population Hoechst High Intensity Objects (%),[1],15%
same,Population Membrane Permeable-Phenotype (%),[1],4%
same,Population Mitochondria Different-Phenotype (%),[1],63%
same,Population Mitotic Cells (%),[1],48%
same,Population Normal (%),[1],84%
same,Population Pyknosed Nuclei (%),[1],65%
same,Population Tubulin-Different-Phenotype (%),[1],45%
same,Total Cell Count,[1],177
same,Population Apoptotic (%),[2],18%
same,Population Fragmented Nuclei (%),[2],6%
same,Population Healthy Nuclei (%),[2],29%
same,Population Hoechst High Intensity Objects (%),[2],6%
same,Population Membrane Permeable-Phenotype (%),[2],7%
same,Population Mitochondria Different-Phenotype (%),[2],34%
same,Population Mitotic Cells (%),[2],81%
same,Population Normal (%),[2],93%
same,Population Pyknosed Nuclei (%),[2],63%
same,Population Tubulin-Different-Phenotype (%),[2],42%
same,Total Cell Count,[2],136
same,Population Apoptotic (%),[3],70%
same,Population Fragmented Nuclei (%),[3],11%
same,Population Healthy Nuclei (%),[3],11%
same,Population Hoechst High Intensity Objects (%),[3],15%
same,Population Membrane Permeable-Phenotype (%),[3],7%
same,Population Mitochondria Different-Phenotype (%),[3],100%
same,Population Mitotic Cells (%),[3],29%
same,Population Normal (%),[3],84%
same,Population Pyknosed Nuclei (%),[3],77%
same,Population Tubulin-Different-Phenotype (%),[3],92%
same,Total Cell Count,[3],275
same,Population Apoptotic (%),[4],63%
same,Population Fragmented Nuclei (%),[4],5%
same,Population Healthy Nuclei (%),[4],14%
same,Population Hoechst High Intensity Objects (%),[4],9%
same,Population Membrane Permeable-Phenotype (%),[4],17%
same,Population Mitochondria Different-Phenotype (%),[4],89%
same,Population Mitotic Cells (%),[4],36%
same,Population Normal (%),[4],90%
same,Population Pyknosed Nuclei (%),[4],80%
same,Population Tubulin-Different-Phenotype (%),[4],86%
same,Total Cell Count,[4],223
same,Population Apoptotic (%),[5],50%
same,Population Fragmented Nuclei (%),[5],22%
same,Population Healthy Nuclei (%),[5],30%
same,Population Hoechst High Intensity Objects (%),[5],16%
same,Population Membrane Permeable-Phenotype (%),[5],3%
same,Population Mitochondria Different-Phenotype (%),[5],70%
same,Population Mitotic Cells (%),[5],49%
same,Population Normal (%),[5],83%
same,Population Pyknosed Nuclei (%),[5],46%
same,Population Tubulin-Different-Phenotype (%),[5],42%
same,Total Cell Count,[5],210
same,Population Apoptotic (%),[6],27%
same,Population Fragmented Nuclei (%),[6],6%
same,Population Healthy Nuclei (%),[6],52%
same,Population Hoechst High Intensity Objects (%),[6],5%
same,Population Membrane Permeable-Phenotype (%),[6],8%
same,Population Mitochondria Different-Phenotype (%),[6],30%
same,Population Mitotic Cells (%),[6],72%
same,Population Normal (%),[6],94%
same,Population Pyknosed Nuclei (%),[6],40%
same,Population Tubulin-Different-Phenotype (%),[6],50%
same,Total Cell Count,[6],171
same,Population Apoptotic (%),[7],76%
same,Population Fragmented Nuclei (%),[7],14%
same,Population Healthy Nuclei (%),[7],3%
same,Population Hoechst High Intensity Objects (%),[7],16%
same,Population Membrane Permeable-Phenotype (%),[7],0%
same,Population Mitochondria Different-Phenotype (%),[7],100%
same,Population Mitotic Cells (%),[7],23%
same,Population Normal (%),[7],83%
same,Population Pyknosed Nuclei (%),[7],81%
same,Population Tubulin-Different-Phenotype (%),[7],100%
same,Total Cell Count,[7],282
same,Population Apoptotic (%),[8],89%
same,Population Fragmented Nuclei (%),[8],5%
same,Population Healthy Nuclei (%),[8],8%
same,Population Hoechst High Intensity Objects (%),[8],8%
same,Population Membrane Permeable-Phenotype (%),[8],15%
same,Population Mitochondria Different-Phenotype (%),[8],73%
same,Population Mitotic Cells (%),[8],10%
same,Population Normal (%),[8],91%
same,Population Pyknosed Nuclei (%),[8],85%
same,Population Tubulin-Different-Phenotype (%),[8],84%
same,Total Cell Count,[8],238
same,Population Apoptotic (%),[9],58%
same,Population Fragmented Nuclei (%),[9],19%
same,Population Healthy Nuclei (%),[9],53%
same,Population Hoechst High Intensity Objects (%),[9],13%
same,Population Mitochondria Different-Phenotype (%),[9],41%
same,Population Mitotic Cells (%),[9],41%
same,Population Normal (%),[9],86%
same,Population Pyknosed Nuclei (%),[9],26%
same,Population Tubulin-Different-Phenotype (%),[9],31%
same,Total Cell Count,[9],247
same,Population Apoptotic (%),[10],7%
same,Population Fragmented Nuclei (%),[10],7%
same,Population Healthy Nuclei (%),[10],70%
same,Population Hoechst High Intensity Objects (%),[10],2%
same,Population Membrane Permeable-Phenotype (%),[10],6%
same,Population Mitochondria Different-Phenotype (%),[10],15%
same,Population Mitotic Cells (%),[10],92%
same,Population Normal (%),[10],97%
same,Population Pyknosed Nuclei (%),[10],22%
same,Population Tubulin-Different-Phenotype (%),[10],39%
same,Total Cell Count,[10],264
same,Population Apoptotic (%),[11],71%
same,Population Fragmented Nuclei (%),[11],22%
same,Population Healthy Nuclei (%),[11],0%
same,Population Hoechst High Intensity Objects (%),[11],18%
same,Population Membrane Permeable-Phenotype (%),[11],0%
same,Population Mitochondria Different-Phenotype (%),[11],100%
same,Population Mitotic Cells (%),[11],28%
same,Population Normal (%),[11],81%
same,Population Pyknosed Nuclei (%),[11],77%
same,Population Tubulin-Different-Phenotype (%),[11],100%
same,Total Cell Count,[11],295
same,Population Apoptotic (%),[12],89%
same,Population Fragmented Nuclei (%),[12],19%
same,Population Healthy Nuclei (%),[12],19%
same,Population Hoechst High Intensity Objects (%),[12],4%
same,Population Membrane Permeable-Phenotype (%),[12],4%
same,Population Mitochondria Different-Phenotype (%),[12],71%
same,Population Mitotic Cells (%),[12],10%
same,Population Normal (%),[12],95%
same,Population Pyknosed Nuclei (%),[12],60%
same,Population Tubulin-Different-Phenotype (%),[12],95%
same,Total Cell Count,[12],224

# Source: ChEMBL document CHEMBL4689842, “EUbOPEN Chemogenomics Library wave 1” (2021)
